# hERG protect = hERG (human) protection from proarrhythmic block; activation (rescue from dofetilide block), less the hit threshold, % at 10 µM; CHO-hERG, FluxOR thallium flux, dofetilide IC70 present; Q12809; actives 0.51% (n = 310,000); AID 1511;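 active = activation above the mean of controls blocked by dofetilide plus 5 SD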;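 note: thallium influx through hERG after potassium depolarization seen as dye fluorescence rise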
# Kir21 block = inhibitors of mouse Kir2.1 inward-rectifier potassium channel. B-score at 10 µM. P35561. HEK293-Kir2.1, FluxOR thallium flux fluorescence; active compounds read low. AID 1672. actives 0.85% (n = 310,000);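 active = fluorescence ratio B-score at or below minus 3 SD of library scores, with starting-brightness B-score within 2 SD, cut at about -4.2 in these data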;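 note: channel flux triggered by added potassium and thallium sulfate stimulus; B-score of peak minus minimum fluorescence over baseline after thallium stimulus; more negative B-score means stronger Kir2.1 block with less thallium influx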
# KCNK9 inh = inhibitors of human KCNK9 two-pore domain potassium channel; Q9NPC2; HEK293 KCNK9, FluxOR thallium flux fluorescence; active compounds read low; B-score at 10 µM; actives 1.2% (n = 310,000);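 active = ratio B-score over 3 SD below the library mean, with starting fluorescence within 5 SD of its mean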;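 note: negative B-score means less thallium flux so channel inhibition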
# Target sequence (Q9NPC2 whole entry, looked up, the tested form may be a part): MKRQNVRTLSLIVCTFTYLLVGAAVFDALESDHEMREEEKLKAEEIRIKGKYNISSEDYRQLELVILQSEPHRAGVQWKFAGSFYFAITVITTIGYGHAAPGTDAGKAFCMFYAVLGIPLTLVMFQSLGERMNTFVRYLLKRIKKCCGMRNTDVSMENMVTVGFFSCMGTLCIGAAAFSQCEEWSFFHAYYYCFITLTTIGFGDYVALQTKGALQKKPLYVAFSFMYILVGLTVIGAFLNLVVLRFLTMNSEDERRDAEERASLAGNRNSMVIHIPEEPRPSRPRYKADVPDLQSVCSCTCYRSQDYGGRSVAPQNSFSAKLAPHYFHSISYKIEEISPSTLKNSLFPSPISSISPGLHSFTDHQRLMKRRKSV
# KCNQ1 inh = blocks the human KCNQ1 potassium channel. P51787. CHO-K1 KCNQ1, FluxOR thallium flux fluorescence; active compounds read high. B-score at 10 µM. actives 1.3% (n = 310,000). AID 2642;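 active = compounds whose thallium flux B-score, printed positive for inhibition, exceeds three library SD while starting fluorescence stays within three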;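 note: channel opened by potassium depolarization with thallium stimulus after 20 min compound exposure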
# KCNK3 block = human KCNK3 channel inhibition, primary screen. CHO-KCNK3 thallium flux, FluxOR fluorescence; active compounds read low. O14649. B-score at 10 µM. AID 602410. actives 0.84% (n = 340,000);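 active = B-score under library mean minus 4 SD, starting fluorescence ratio at most library mean plus 5 SD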;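 note: more negative B-score means stronger inhibition of thallium flux through KCNK3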
# KCNQ1 pot = potentiators or activators of human KCNQ1 potassium channel; P51787; CHO-K1 KCNQ1, thallium flux FluxOR fluorescence; active compounds read high; B-score at 10 µM; actives 0.35% (n = 310,000); AID 2648;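 active = fluorescence ratio B-score, a plate-corrected score, at least three library SD, with initial intensity B-score within 5 SD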
#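 Assay system: stable KCNQ1 CHO-K1 line; medium: assay buffer, equal DMSO in all wells; timing: 90 min dye loading and 20 min compound exposure, both at room temperature; technique: kinetic FluxOR thallium fluorescence, 10-s 1-Hz baseline, 110-s post-stimulus read; read-out basis: B score of baseline-normalized fluorescence ratio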
# KCNK9 block conf = confirmation of human KCNK9 potassium channel inhibitors; shares compounds with KCNK9 inh; HEK293 KCNK9 cells, FluxOR thallium flux fluorescence; inhibition, % at 10 µM; actives 43% (n = 4,900);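 active = thallium signal inhibited by more than 5 SD of the compound-free buffer control wells, on both duplicate plates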;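 note: 0% = assay buffer control wells without compound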
# Kir21 sel = selectivity of KCNK9 modulators against mouse Kir2.1 | actives 4% (n = 4,900) | inhibition, % at 10 µM | Kir2.1 cells, FluxOR thallium flux fluorescence | AID 492993 | shares compounds with KCNK9 inh;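 active = thallium signal drop more than 5 SD beyond the mean of the no-compound control wells, seen in both duplicate plates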;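 note: signal is fluorescence rise after thallium addition divided by baseline fluorescence; plate controls were assay buffer only for no effect and full block by chlorpromazine control for full effect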
# KCNK9 uninduced = second check of KCNK9 modulator effects in non-induced HEK293 cells. shares compounds with KCNK9 inh. FluxOR thallium flux. inhibition, % at 10 µM. actives 40% (n = 4,900). AID 492997;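 active = thallium signal drop beyond 5 SD of the untreated control mean, on both duplicate plates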;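 note: plate controls were buffer only IC0 wells for no effect and SID17386958 at its maximal inhibitory level for full effect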
# The depositor's hits bear a star; i = inactive; . = not tested or not shown. In the library only some 3.7% were active in any assay of this set; here they are far more common.
SMILES,hERG protect,Kir21 block,KCNK9 inh,KCNQ1 inh,KCNK3 block,KCNQ1 pot,KCNK9 block conf,Kir21 sel,KCNK9 uninduced
COC(=O)Cc1ccc(N(Cc2ccccc2F)S(=O)(=O)c2ccc(Cl)cc2)cc1,-16.6,0.71,-12*,i,i,i,60.0%*,i,40.0%*
COc1ccccc1/C=C/C=C(\C#N)C(=O)NC(C)c1ccccc1 (stereo not drawn),-8.6,-0.07,i,i,i,i,i,i,i
CCn1cc2nc(SCC(=O)Nc3ccccc3F)n(Cc3ccccc3)c(=O)c2n1,-9.7,-0.01,i,i,i,i,.,.,.
Cc1ccc(S(=O)(=O)N2CCCCC2)cc1C(=O)N(CCc1ccccc1)Cc1ccccc1,-14.2,1.36,-16.2*,i,i,i,79.0%*,i,43.0%*
O=C(CCN1C(=O)c2ccccc2S1(=O)=O)NCc1ccccc1Cl,-1.0,1.46,i,i,i,i,.,.,.
Cc1cc(SCC(N)=O)nc(SCC(=O)c2ccccc2)n1,2.5,0.01,i,i,i,i,.,.,.
COc1ccc(NC2CCCN(C(=O)C3(C)CCCCC3)C2)cc1 (stereo not drawn),-4.8,-0.4,i,i,i,i,i,i,i
C[C@@H]1CN([C@@H](C)CO)C(=O)c2cc(NC(=O)C3CC3)ccc2O[C@@H]1CN(C)Cc1ccc(Cl)c(Cl)c1,.,.,.,.,i,.,.,.,.
Cc1cc(C(=O)CSc2nnc(N)s2)c(C)n1Cc1cccs1,-8.7,0.73,i,i,i,i,.,.,.
CN(Cc1ccccc1)C(=O)CSc1nc2c(c(C(F)(F)F)n1)CCc1ccccc1-2,-7.1,0.56,i,i,i,i,i,i,i
O=C(NCc1ccco1)c1cc(S(=O)(=O)N2CCCc3ccccc32)ccc1Cl,-11.1,-0.17,i,i,i,i,i,i,i
CCCCCC(=O)Nc1ccccc1N1CCN(c2ccccc2)CC1,-4.5,0.14,-12.8*,i,-10.5*,i,49.0%*,i,36.5%*
COc1ccc(/C=C(\C#N)C(=O)NCCc2ccccc2)cc1OCc1ccccc1,-18.6,0.6,i,i,i,i,i,i,i
CC(=O)N1N=C(c2ccc(Cl)cc2)OC1c1ccc(C(C)C)cc1 (stereo not drawn),-6.1,2.29,i,6*,i,i,i,i,27.0%*
Clc1ccc(/C=N/NC(=Nc2ccccc2)c2ccccn2)c(Cl)c1,-7.5,-0.61,i,i,i,i,i,i,i
CCOc1cc(/C=N/N=C2/NC(=O)C(CC(=O)O)S2)ccc1OCc1ccc(Cl)cc1Cl (stereo not drawn),-5.5,-2.15,i,i,i,i,i,i,i
Cc1ccc(/C=C2/SC(=S)N(C3CCCCC3)C2=O)o1,-7.6,-0.19,i,i,i,i,i,i,i
OCCN1CCN(CC#CCn2c3ccccc3c3ccccc32)CC1,-6.6,-4.07,i,i,i,i,.,.,.
CCOc1cc(CNCCSc2nnnn2C)cc(Br)c1OCc1ccccc1F,-20.5,0.04,-9.46*,i,i,i,i,i,31.5%*
Cc1ccccc1CN1CCN(S(=O)(=O)c2cccc3nsnc23)CC1,-6.4,1.12,i,i,i,i,i,i,i
CCCCN(Cc1ccccc1)S(=O)(=O)c1cc(Br)cc2c1N(C(C)=O)C(C)C2 (stereo not drawn),-16.4,-0.08,-15.5*,i,i,i,i,i,54.0%*
CCN(CC)c1ccc(-c2nn3c(-c4ccccc4OC)nnc3s2)cc1,-16.4,0.25,-14.4*,i,i,i,43.0%*,i,i
COc1ccc(CCNC(=O)c2c([S-])n(-c3ccc(C)cc3)c3cccc[n+]23)cc1,-24.1,0.18,i,i,i,i,i,i,i
COc1cc(CC(=O)OCC(=O)N2CC(=O)Nc3ccccc32)cc(OC)c1OC,-5.2,-2.2,i,i,i,i,.,.,.
CC(C)(C)OC(=O)N(CCc1ccccc1)Cc1cccc(OCc2cccc(NC(=O)c3ccccc3)c2)c1,.,.,.,.,i,.,.,.,.
SMILES,hERG protect,Kir21 block,KCNK9 inh,KCNQ1 inh,KCNK3 block,KCNQ1 pot,KCNK9 block conf,Kir21 sel,KCNK9 uninduced
CC(C)n1cc(C#N)c(N)n1,.,.,.,.,i,.,.,.,.
COc1c(CC=C(C)C)cc(C2CC(=O)c3c(O)cc(O)cc3O2)c(CC=C(C)C)c1O (stereo not drawn),-4.8,0.01,-10.5*,i,.,i,67.0%*,i,50.0%*
Fc1ccc(CN2CCC(Cc3ccccc3)CC2)cc1F,-8.7,-1.48,i,i,i,i,.,.,.
COc1ccc(-c2cc(-c3nnc(COC(=O)C4CC4)o3)c3ccccc3n2)cc1OC,-8.7,0.88,i,i,i,i,.,.,.
COc1ccc(C(=O)CC(=O)C(=O)Nc2cc(Cl)c(OC)cc2OC)cc1,-7.1,-1,i,i,i,i,.,.,.
C/C(=N\NC(=O)COc1ccc(C)cc1C(C)C)c1cc2ccccc2o1,-0.5,1.1,i,i,i,i,i,i,i
N#Cc1ccccc1CSc1nc(N2CCCCC2)nc(N2CCCCC2)n1,-10.6,-0.87,i,i,i,i,i,i,i
Cc1ccc(S(=O)(=O)N(Cc2ccccc2)c2ccccc2C(=O)Nc2ccccc2C(=O)NCc2ccco2)cc1,-7.7,0.01,-9.61*,8*,i,i,i,i,34.0%*
CC[C@@H](C)[C@H](CNC)NC[C@@H](Cc1cccc2ccccc12)NCCc1cccc(C(F)(F)F)c1,-42.0,-6.47*,-9.04*,9*,i,i,38.0%*,52.0%*,33.5%*
O=C(CCNC(=O)c1ccccc1Cl)Nc1nc(-c2ccc3ccccc3c2)cs1,-8.3,-1.06,-8.16*,i,i,i,41.5%*,i,i
CCCN(C(=O)CSc1cc(-c2ccccc2)c2ccc(OC)cc2n1)C1CCS(=O)(=O)C1 (stereo not drawn),-4.6,-0.05,-8.38*,i,i,i,48.0%*,i,28.5%*
c1ccc(-c2csc(NC3CCCCC3)n2)cc1,-6.3,-0.64,i,i,i,i,i,i,i
COC(=O)c1sc(NC(=O)c2ccco2)nc1C,-4.5,-1.89,i,i,i,i,.,.,.
COn1c(SCc2ccc(Cl)cc2)nc2ccccc2c1=O,-21.1,0.15,-18*,i,i,i,66.5%*,i,34.0%*
